Data on two compounds can be found in paper PMC4050360 (Results in Pharma Sciences, 2014).

As usually defined, the clearance is the volume of plasma or blood freed of the substance per unit of time. By Vd is commonly meant a proportionality between amount in the body and measured concentration, not a real space. Low readings indicate confinement near the circulation, high ones extensive tissue distribution. What is called half-life is the time needed for the level to fall by half in the phase considered. A high value points to slow decline.

The conditions of data set [1]: ref 41 (Scifinder); cited from earlier work.
Data set [2] is described as follows: In vivo pharmacokinetic study, intravenous emulsion. Details: species or system female Sprague Dawley rats. The following applies: rat. The essentials: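 Female Sprague Dawley rats (248–276 g; n = 6/group) received a tail-vein dose molar equivalent to 5 mg aripiprazole/kg. Vehicle: submicron emulsion (20% w/w MCT oil, 1.2% lecithin, 2% glycerol, water; 1 mg aripiprazole-equivalent/mL). K-EDTA blood was sampled at 5, 15, 30 min and 1–24 h. Acidified-acetonitrile plasma extracts with d8 internal standard were analysed by positive-ESI MRM. Two-compartment fit; trapezoidal AUC extrapolated to infinity; mean ± SEM.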

For data set [3] the following is noted: cited from earlier work.
Where [4] appears, read: female, Sprague Dawley, plasma, iv, 5 mg/kg.

In brackets after ≈: the same amount, converted by molar mass.

Regarding `O=C1CCc2ccccc2N1` [3,4-dihydro-2(1H)-quinolinone], in data set [1], the “Estimated pKa” value is reported as 14.6.
As for `O=C1CCc2ccc(OCCCCN3CCN(c4cccc(Cl)c4Cl)CC3)cc2N1` [aripiprazole], the clearance in data set [2] (female, Sprague Dawley, plasma, iv, 5 mg aripiprazole/kg (molar equivalent)) was 22.8 mL/min/kg. In data set [2] (setting [4]), the Vd was 8.16 ± 0.75 L/kg and the half-life is around 4.2 h. Moreover, the “AUC0?8” value in data set [2] (i.v., molar equivalent to 5 mg aripiprazole/kg, n = 6, mean ± SEM) amounted to 8176 ± 2647 nmol?h/L. Besides, the solubility in water in data set [3] is 9 µM (≈ 4.04 µg/mL).
